Source: PubChem
HTR2A ag – activates the mouse 5-HT2A serotonin receptor. CHO-K1 mHTR2A beta-arrestin complementation, luminescence; percent of 30 µM serotonin response. activation, % at 7.6 µM. 0.66% of 360,000 active;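 active means activation above a run cutoff, the mean activation of all tested compounds plus 3 SD, cut at about 14% in these data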
Target sequence (P35363 whole entry, looked up): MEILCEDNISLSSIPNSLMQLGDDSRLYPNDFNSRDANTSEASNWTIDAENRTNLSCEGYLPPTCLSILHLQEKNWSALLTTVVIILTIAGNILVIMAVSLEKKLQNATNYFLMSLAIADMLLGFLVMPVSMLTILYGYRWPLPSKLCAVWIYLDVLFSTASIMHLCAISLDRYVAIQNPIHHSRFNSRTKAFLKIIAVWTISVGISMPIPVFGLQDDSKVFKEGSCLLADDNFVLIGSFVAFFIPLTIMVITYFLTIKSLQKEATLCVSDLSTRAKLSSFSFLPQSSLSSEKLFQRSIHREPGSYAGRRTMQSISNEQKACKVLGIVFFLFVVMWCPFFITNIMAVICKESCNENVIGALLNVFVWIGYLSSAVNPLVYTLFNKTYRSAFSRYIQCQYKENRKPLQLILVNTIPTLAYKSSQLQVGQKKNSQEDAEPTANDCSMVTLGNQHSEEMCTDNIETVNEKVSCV
CCR6 antag – blocks CCL20-driven beta-arrestin recruitment at human CCR6; AID 493098; 0.49% of 340,000 active; inhibition, % at 20 µM; CHO-K1 CCR6 PathHunter beta-arrestin, luminescence, CCL20-stimulated;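 active means compounds whose inhibition of the agonist-driven luminescence signal at 20 µM reaches about 50%, limit read from the data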;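 further: cells stimulated with CCL20 at 14 nM final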
CXCR6 block – blocks human CXCR6 beta-arrestin recruitment; AID 602244; inhibition, % at 20 µM; 0.36% of 360,000 active; CHO-K1 PathHunter CXCR6 beta-arrestin, luminescence; in the data active means inhibition above about 34%, passing the limit was not always enough;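 further: antagonist mode with CXCL16 agonist at 10 nM final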
APJ ag – agonists of human APJ apelin receptor | CHO-K1 APJ PathHunter beta-arrestin, luminescence; 0% DMSO wells, 100% apelin | activation, % at 20 µM | 0.11% of 330,000 active | P35414;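 active means activation more than six SD over the plate average, tested at 20 µM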
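Test system: CHO-K1 APJ beta-arrestin complementation cell line | Compound: Single test compound dose, 20 µM final, 1% DMSO | Incubation: Compound 90 min 25 °C, reagent 1 h | Measured by: beta-gal luminescence | Read-out basis: APJ–arrestin association signal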
APJ antag – antagonists of human APJ apelin receptor; 0.32% of 330,000 active; P35414; inhibition, % at 20 µM; CHO-K1 APJ beta-arrestin complementation, luminescence;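 active means inhibition above about 40% at 20 µM, limit read from the data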;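 further: cells challenged with 10 nM apelin-13 agonist together with compound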
EBI2 antag – blocks human EBI2 receptor beta-arrestin signaling. 0.81% of 360,000 active. EBI2 beta-arrestin recruitment, luminescence, 7a,25-OHC stimulated. AID 651636. inhibition, % at 5 µM. P32249; in the data active means inhibition above about 38%;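 further: enzyme fragment complementation signal reports receptor beta-arrestin coupling in cells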
EBI2 conf – confirmation of human EBI2 receptor antagonists | shares compounds with EBI2 antag | EBI2 beta-arrestin luminescence, 7a,25-OHC antagonism | inhibition, % at 5 µM | 29% of 2,400 active | AID 651997;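 active means inhibition of at least 50%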
EBI2 agonist – activates EBI2, counter-screen for EBI2 antagonists | shares compounds with EBI2 antag | EBI2-expressing cells, agonist mode, luminescence, 60 min; 0% vehicle, 100% 7α,25-dihydroxycholesterol control | activation, % at 5 µM | 2,400 tested, under 10 active;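 active means activation of at least 50%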
bGal cs – beta-galactosidase inhibition counter-screen; shares compounds with EBI2 antag; purified beta-galactosidase, luminescent Galacton Star, 15 min; inhibition, % at 5 µM; 1% of 2,400 active;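 active means replicate-average signal at least 3 plate SD below neutral wells, shown as high inhibition, flagging enzyme-inhibiting false positives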;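 further: higher means stronger loss of beta-gal luminescence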
A number is an active result. In the library only some 2.1% were active in any assay of this set; here they are far more common.

How did Cc1c(C(=O)N2CCCCC2)c(S(=O)(=O)N2c3ccccc3CC2C)c(C)n1C (stereo unspecified) do in these assays?
HTR2A ag: inactive; CCR6 antag: inactive; CXCR6 block: inactive; APJ ag: inactive; APJ antag: inactive; EBI2 antag: inactive

What do the screens show for `COC(=O)[C@]1(Cc2ccccc2)N[C@H](CN(C)C(=O)Nc2ccc(C)cc2)[C@@H]2C(=O)N(C)C(=O)[C@@H]21`?
HTR2A ag: inactive; CCR6 antag: inactive; CXCR6 block: inactive; APJ ag: inactive; APJ antag: inactive; EBI2 antag: inactive

What do the screens show for `COc1ccc(C2CC(c3ccccc3)=NN2C(=O)COC(=O)c2ccc(S(C)(=O)=O)cc2)cc1` (stereo unspecified)?
HTR2A ag: inactive; CCR6 antag: inactive; CXCR6 block: inactive; APJ ag: inactive; APJ antag: inactive; EBI2 antag: inactive

Results for CC(C)OC(=O)N(C)C[C@@H]1OCc2cnnn2CCCC(=O)N([C@@H](C)CO)C[C@@H]1C ?
HTR2A ag: inactive; CXCR6 block: inactive; EBI2 antag: inactive

Results for Cc1nc(N2CCCCC2)c2c(C)c(C(=O)Nc3cccc(C(F)(F)F)c3)sc2n1 ?
HTR2A ag: inactive; CCR6 antag: inactive; CXCR6 block: inactive; APJ ag: inactive; APJ antag: inactive; EBI2 antag: 53; EBI2 conf: inactive; EBI2 agonist: inactive; bGal cs: inactive

What do the screens show for `O=c1c2c3nc4ccccc4nc3n(Cc3ccccc3)c2ncn1Cc1ccco1`?
HTR2A ag: inactive; CCR6 antag: inactive; CXCR6 block: inactive; EBI2 antag: 51; EBI2 conf: inactive; EBI2 agonist: inactive; bGal cs: inactive

Results for O=C(/C=C/c1ccco1)N1CCN(S(=O)(=O)/C=C/c2ccccc2)CC1 ?
HTR2A ag: inactive; CCR6 antag: inactive; CXCR6 block: inactive; APJ ag: inactive; APJ antag: inactive; EBI2 antag: 79; EBI2 conf: inactive; EBI2 agonist: inactive; bGal cs: inactive

What do the screens show for `O=C(c1cc(Br)c(Br)s1)N1CCN(C/C=C/c2ccccc2)CC1`?
HTR2A ag: inactive; CCR6 antag: inactive; CXCR6 block: inactive; APJ ag: inactive; APJ antag: inactive; EBI2 antag: 65; EBI2 conf: inactive; EBI2 agonist: inactive; bGal cs: inactive

Results for CCn1c(=O)c(=O)n(CC)c2cc(S(=O)(=O)Nc3cc(C)ccc3C)ccc21 ?
HTR2A ag: inactive; CCR6 antag: inactive; CXCR6 block: inactive; APJ ag: inactive; APJ antag: inactive; EBI2 antag: inactive

Results for COC(=O)c1ccc(NC(=O)c2ccc3c(c2)C(=O)N(C)C3=O)cc1 ?
HTR2A ag: inactive; CCR6 antag: inactive; CXCR6 block: inactive; APJ ag: inactive; APJ antag: inactive; EBI2 antag: inactive

What do the screens show for `CCOC(=O)c1c(NC(=S)NC(=O)c2cnn(CC)c2)sc2c1CCC(C)C2` (stereo unspecified)?
HTR2A ag: inactive; CCR6 antag: inactive; CXCR6 block: inactive; APJ ag: inactive; APJ antag: inactive; EBI2 antag: 46; EBI2 conf: inactive; EBI2 agonist: inactive; bGal cs: inactive

How did COc1ccc(C2CC(c3ccccc3)=NN2C(=O)COC(=O)c2cc(S(=O)(=O)N3CCOCC3)ccc2F)cc1 (stereo unspecified) do in these assays?
HTR2A ag: inactive; CCR6 antag: inactive; CXCR6 block: inactive; APJ ag: inactive; APJ antag: inactive; EBI2 antag: 54; EBI2 conf: 52; EBI2 agonist: inactive; bGal cs: inactive

How did Cn1c(NCC(O)CO)nc2c1c(=O)n(Cc1ccc(Cl)c(Cl)c1)c(=O)n2C (stereo unspecified) do in these assays?
HTR2A ag: inactive; CCR6 antag: inactive; CXCR6 block: inactive; APJ ag: inactive; APJ antag: inactive; EBI2 antag: inactive

Results for CC(C)CN(CCCNC(=O)CC1Oc2ccccc2NC1=O)CC(C)C (stereo unspecified) ?
HTR2A ag: inactive; CCR6 antag: inactive; CXCR6 block: inactive; APJ ag: inactive; APJ antag: inactive; EBI2 antag: inactive

Results for Cc1ccc(Nc2nnc(SCC3CCCCO3)s2)cc1 (stereo unspecified) ?
HTR2A ag: inactive; CCR6 antag: inactive; CXCR6 block: inactive; APJ ag: inactive; APJ antag: inactive; EBI2 antag: 59; EBI2 conf: inactive; EBI2 agonist: inactive; bGal cs: inactive

Results for CCOc1ccc(NC(=S)Nc2ccccc2C2CC2)cc1 ?
HTR2A ag: inactive; CCR6 antag: inactive; CXCR6 block: inactive; APJ ag: inactive; APJ antag: inactive; EBI2 antag: 60; EBI2 conf: inactive; EBI2 agonist: inactive; bGal cs: inactive

Results for O=C(NCc1ccc(Cl)cc1)C1CCN(S(=O)(=O)c2ccccc2)CC1 ?
HTR2A ag: inactive; CCR6 antag: inactive; CXCR6 block: inactive; APJ ag: inactive; APJ antag: inactive; EBI2 antag: 65; EBI2 conf: inactive; EBI2 agonist: inactive; bGal cs: inactive

How did CCOC(=O)c1c2ccc(OCC(=O)N/N=C/c3ccc(C)cc3)cc2n2ccccc12 do in these assays?
HTR2A ag: inactive; CCR6 antag: inactive; CXCR6 block: inactive; APJ ag: inactive; APJ antag: inactive; EBI2 antag: 47.7; EBI2 conf: inactive; EBI2 agonist: inactive; bGal cs: inactive

How did CCOc1ccc(NC(=S)Nc2ccc(OC(F)(F)F)cc2)cc1 do in these assays?
HTR2A ag: inactive; CCR6 antag: inactive; CXCR6 block: inactive; APJ ag: inactive; APJ antag: inactive; EBI2 antag: 75.8; EBI2 conf: 53.4; EBI2 agonist: inactive; bGal cs: inactive

What do the screens show for `CCc1noc(C)c1C(=O)Nc1cc(S(=O)(=O)N(CC)CC)ccc1N1CCOCC1`?
HTR2A ag: inactive; CCR6 antag: inactive; CXCR6 block: inactive; APJ ag: inactive; APJ antag: inactive; EBI2 antag: inactive

Results for Cn1c(NCc2ccco2)nc2c1c(=O)n(Cc1ccc(Cl)c(Cl)c1)c(=O)n2C ?
HTR2A ag: inactive; CCR6 antag: inactive; CXCR6 block: inactive; APJ ag: inactive; APJ antag: inactive; EBI2 antag: 46; EBI2 conf: inactive; EBI2 agonist: inactive; bGal cs: inactive

How did COC(=O)c1ccc(CNC(=O)CSC(C)C(=O)Nc2cc(C)on2)cc1 (stereo unspecified) do in these assays?
HTR2A ag: inactive; CCR6 antag: inactive; CXCR6 block: inactive; APJ ag: inactive; APJ antag: inactive; EBI2 antag: inactive

Results for Cn1ccnc1Sc1cc(NCCCO)c([N+](=O)[O-])c2nonc12 ?
HTR2A ag: inactive; CCR6 antag: inactive; CXCR6 block: inactive; APJ ag: inactive; APJ antag: inactive; EBI2 antag: inactive
